What was measured:
Dynamic light scattering = format: physicochemical; conditions: DLS at stock concentration, 15 measurements, regularization fit
Procedure, shortened: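 Samples were spun 15 min at 18 000 g and measured at stock concentration at 100% laser power until intensity readings were consistent. 15 measurements per sample gave the size distribution by regularization fit. Effective radius and aggregation by intensity and by mass were reported. Controls were maleimide-capped XTEN (negative) and BSA (positive), with BSA re-measured after 10 min at 80 °C and 5 min on ice.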

HIV-1Ba-L = assay: In vitro antiviral MAGI assay; format: cell-based; conditions: read-out: IC50 for inhibition of virus replication, MAGI CCR5 cells, 48 h, β-galactosidase read-out (Gal-screen), triplicate
Procedure, shortened: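 MAGI CCR5 cells are HeLa-derived, express CXCR4, CD4 and CCR5, and carry an HIV-1 LTR–β-galactosidase reporter. Cells were plated at 1 × 10^4 per well and adhered overnight at 37 °C. Medium was replaced with the compound range (up to 10 nM), then HIV-1Ba-L was added. After 48 h, lysates were read with Gal-screen and expressed as % of the no-compound blank. Tested in triplicate with unmodified-peptide and capped-XTEN controls.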

[1] = format: physicochemical; conditions: as E13; dimer peak of the precursor before conjugation
Procedure, shortened: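 Vydac C4 column (5 μm, 300 Å, 4.6 × 150 mm), ambient temperature, 1 mL/min. Equilibrated at 5% B, then a linear gradient of 5–50% B over 45 min. 20 μg protein injected. Absorbance read at 214 nm. The thiol-XTEN precursor was run before conjugation.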

[2] = dosed in rats; cited from earlier work

Substance	aggregation by intensity (Dynamic light scattering)	aggregation by mass (Dynamic light scattering)	other results
BSA (heat treated): heat-treated BSA, positive control for aggregation in DLS	92.2%	28%	
BSA (not heat treated): BSA (Fermentas), DLS control before heat treatment	0%	0%	
Enfuvirtide			IC50 (HIV-1Ba-L): 380 pM
SAGSPTPGTSESATPESGPGSEPATSGSETPGTSESATPESGPGSEPATSGSETPGTSESATPESGPGTSTEPSEGSAPGTSESATPESGPGSPAGSPTSTEEGSPAGSPTSTEEGSPAGSPTSTEEGTSESATPESGPGTSTEPSEGSAPGTSESATPESGPGSEPATSGSETPGTSESATPESGPGSEPATSGSETPGTSESATPESGPGTSTEPSEGSAPGSPAGSPTSTEEGTSESATPESGPGSEPATSGSETPGTSESATPESGPGSPAGSPTSTEEGSPAGSPTSTEEGTSTEPSEGSAPGTSESATPESGPGTSESATPESGPGTSESATPESGPGSEPATSGSETPGSEPATSGSETPGSPAGSPTSTEEGTSTEPSEGSAPGTSTEPSEGSAPGSEPATSGSETPTAEAAGCGTAEAASASR [XTEN-1]			C4 RPC retention time of suspected disulfide-bonded dimer [1]: 21.2 min
enfuvirtide			half-life in rats [2]: 2.8 h

— PMC4157762 (Bioconjugate Chemistry, 2014)
